# From PubChem BioAssay
# Most compounds without a hit are left out; they make up all but 11% or so of the library.
# S1P3 ag = agonists of human S1P3 receptor. Q99500. S1P3 NFAT-BLA reporter cells, agonism, FRET ratio; relative to 1 µM S1P, basal subtracted. activation, % at 4.5 µM. 60,000 compounds, 0.1% hits. AID 373;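 active = activation above the screen-wide mean plus 3 SD, cut at about 4.5% in these data, passing the limit was not always enough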
#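 Assay system: stable CHO line with human S1P3, Gα16, NFAT-BLA reporter; Detection: FRET β-lactamase substrate fluorescence, excitation 405 nm, 460/535 nm emission ratio, background-subtracted; Read-out: percent activation versus median 1 µM S1P response, basal-subtracted, per plate; Incubation: cells plated overnight, compound 4 h 37 °C, substrate 2 h RT.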
# D1 mod = allosteric modulators of human D1 dopamine receptor; HEK293 D1, CRE-luciferase, dopamine EC30 potentiation; actives deviate in either direction; B-score at 10 µM; 58,000 compounds, 5.9% hits;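 active = luminescence count or its row- and column-corrected plate score outside the 99.7% band of the plate's sample wells, on either side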
# M1 ag = M1 muscarinic receptor agonism | 64,000 compounds, 3% hits | CHO-M1 cells, Fluo-4 calcium fluorescence, agonist mode; hits give high values | B-score at 10 µM;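 active = fluorescence rise, raw or as B-score row- and column-corrected plate score, outside the 99.7% band of its plate's samples, either direction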
# S1P1 ag-PAM = activates or potentiates agonism at human S1P1 receptor | 56,000 compounds, 0.57% hits | P21453 | S1P1 CRE-bla cells, forskolin, beta-lactamase FRET, potentiator mode; S1P1 agonist co-added at EC20, 2 nM; 100% = saturating reference agonist, 0% = basal | activation, % at 9.5 µM | AID 449;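 active = activation above a cutoff set at the mean activation of all tested compounds plus 3 SD, cut at about 54% in these data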;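 note: forskolin at 4 µM as EC80 and the EC20 agonist is SEW2871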
# M1 antag = M1 muscarinic receptor (rat) antagonism. AID 628. P08482. CHO-M1 cells, Fluo-4 calcium, ACh EC80 antagonist mode; hits give low values. B-score at 10 µM. 64,000 compounds, 3.4% hits;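 active = calcium fluorescence response, raw or row-and-column corrected B-score, differing from the plate sample mean either way at a set confidence level, mostly lower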
# Target sequence (P08482 whole entry, looked up): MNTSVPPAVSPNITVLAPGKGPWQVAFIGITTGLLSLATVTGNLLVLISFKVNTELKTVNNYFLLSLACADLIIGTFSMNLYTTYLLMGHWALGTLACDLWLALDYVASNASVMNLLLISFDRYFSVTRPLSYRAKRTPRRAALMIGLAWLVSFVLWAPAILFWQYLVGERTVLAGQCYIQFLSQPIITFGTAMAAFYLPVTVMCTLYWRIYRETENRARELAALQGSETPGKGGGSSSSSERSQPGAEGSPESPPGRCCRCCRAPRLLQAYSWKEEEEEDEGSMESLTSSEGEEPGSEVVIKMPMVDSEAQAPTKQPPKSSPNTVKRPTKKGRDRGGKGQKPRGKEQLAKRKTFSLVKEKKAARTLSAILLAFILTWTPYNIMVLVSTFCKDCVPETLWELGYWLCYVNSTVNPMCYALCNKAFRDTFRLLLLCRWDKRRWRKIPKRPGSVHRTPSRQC
# M1 ag confirm = rat M1 muscarinic agonism, confirmation; shares compounds with M1 ag; CHO-M1 cells, Fluo-4 calcium fluorescence, agonist mode; actives lie on both sides; fluorescence change (max-min) at 10 µM; 1,700 compounds, 19% hits;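 active = fluorescence change differs from the solvent-only DMSO control mean at a set confidence level in both duplicate runs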;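 note: an EC20 dose of acetylcholine follows compound addition during the same imaging run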
# M4 ag counter = activates rat M4 receptor in counter-screen for M1 agonists | shares compounds with M1 ag | CHO M4/Gqi5 cells, Fluo-4 calcium fluorescence, agonist mode; actives lie on both sides | fluorescence change (max-min) at 10 µM | 1,700 compounds, 9% hits;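 active = fluorescence change differing from the plate's solvent-only control wells at 99.7% confidence in both duplicates, whether higher or lower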
# M1 antag confirm = M1 muscarinic receptor (rat) antagonism, confirmed | shares compounds with M1 antag | CHO-M1 cells, Fluo-4 calcium, ACh EC80 antagonism; hits give low values | calcium response (max-min fluorescence) at 10 µM | 1,700 compounds, 43% hits | AID 677;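 active = calcium response below the same-plate mean of wells given acetylcholine alone at its 80%-effect dose, minus 3 SD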
# mGluR4 antag = mGluR4 (human) activity, M1 antagonist secondary assay. shares compounds with M1 antag. CHO-mGluR4 calcium flux, Fluo-4 fluorescence, glutamate EC80; hits give low values. fluorescence response (max-min) at 10 µM. 1,700 compounds, 0.9% hits. AID 678;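 active = fluorescence response below the plate's average for near-maximal glutamate wells, less 3 SD of those wells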;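 note: raw unnormalized fluorescence span taken in the window right after glutamate addition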
# D1 mod confirm = confirmation of human D1 dopamine receptor allosteric modulators | shares compounds with D1 mod | HEK293 D1 CRE-luciferase, dopamine EC30 potentiation; hits give high values | luminescence at 10 µM | 2,200 compounds, 88% hits | AID 642;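 active = luminescence in either of two replicates above the same-plate mean plus 3 SD of the low-dose dopamine control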
# D1 ag no DA = secondary test of D1 modulators: activity without dopamine; shares compounds with D1 mod; HEK293 D1 CRE-luciferase, luminescence, no dopamine; hits give high values; AID 646; luminescence at 10 µM; 1,900 compounds, 0.8% hits; in the data active = luminescence above about 3900
# Isoprot counter = counter-screen for D1 modulators: isoproterenol response in HEK293 cells; 2,200 compounds, 63% hits; shares compounds with D1 mod; HEK293 D1 CRE-luciferase, isoproterenol EC30 counter-screen; hits give high values; AID 647; luminescence at 10 µM;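 active = luminescence in either replicate above plate mean of wells with a partly effective reference agonist dose plus 3 SD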;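 note: isoproterenol raises cAMP through native beta-adrenoceptor Gs so signal bypasses D1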
# A number is an active result; - = inactive; . = no result shown.
SMILES,S1P3 ag,D1 mod,M1 ag,S1P1 ag-PAM,M1 antag,M1 antag confirm,mGluR4 antag,others
CCOC(=O)C1(c2ccccc2)CCN(Cc2cccc(C(=O)O)c2)CC1,-,-,-,-,-3.8,-,-,
COc1ccc(CN2CCCCC2c2cccnc2)cc1C (configuration not stated),-,-,-,-,-5.4,482,-,
C[N+]1(C)CCN(c2ccccc2)CC1,-,-,-,-,-,.,.,
CC1CCC(NCCc2ccc3c(c2)OCO3)CC1 (configuration not stated),-,-,-,-,-5.2,199,-,
CN(CC1COc2ccccc2O1)c1nc(-c2cccnc2)nc2ccccc12 (configuration not stated),-,-,-,-,-3.9,-,-,
COc1ccccc1-n1c(O)c(C=Nc2c(C)n(C)n(-c3ccccc3)c2=O)c(=O)[nH]c1=O,-,-,-,-,-,.,.,
O=C1C2CCN(CC2)[C@@H]1Cc1ccc2ccccc2c1O,-,-,-,-,-4.6,92,-,
CN1C(=O)C(Cc2cccc3ccccc23)C(=O)N(C)C1=O,-,-,-,-,-,.,.,
CCN(CC)CCCN=Cc1c(O)n(-c2ccccc2F)c(=O)[nH]c1=O,-,-,-,-,-2.3,-,-,
C[N+]1(C)[C@@H]2CC[C@H]1CC(OC(=O)C(CO)c1ccccc1)C2 (some centres not stated),-,-,-,-,-17,12,-,
CCCCn1c(N)c(C(=O)NCCN2CCOCC2)c2nc3ccccc3nc21,-,.,-,-,-,.,.,
Cc1ccc(CN2C(=O)NC(=O)C3(Cc4c(nc5ccccn5c4=O)N4CCCCCC43)C2=O)cc1 (configuration not stated),-,-,-,-,-,.,.,
CCCCCCn1c(=O)c(C(=O)Nc2c(C)n(C)n(-c3ccccc3)c2=O)c(O)c2ccccc21,-,-,-,-,-8,167,-,
C=CCn1c(O)c(C(=O)CCCCCC)c(=O)[nH]c1=O,-,-,-,-,-,.,.,
O=c1[nH]c(=O)n(CCC2=CCCCC2)c(O)c1C=NCCN1CCNCC1,-,-,-,-,-,.,.,
O=C(COc1ccc2ccccc2c1)N1CCN(C2CCN(Cc3ccccc3)CC2)CC1,-,-,-,-,-2.4,-,-,
Cc1ccc(S(=O)(=O)N2CCCC(C(=O)N3CCC4(CC3)OCCO4)C2)cc1 (configuration not stated),-,-,-,-,-,.,.,
CCOC(=O)C1CCN(C(C)C(=O)c2c(C)[nH]c3cc(C)ccc23)CC1 (configuration not stated),-,-,-,-,-4.3,445,-,
O=c1[nH]c(=O)n(CCC2=CCCCC2)c(O)c1C=NC1CCN(Cc2ccccc2)CC1,-,-,-,-,-,.,.,
O=C(c1cc(Br)ccc1Cl)N1CCC2(CC1)OCCO2,-,-,-,-,-,.,.,
COCCNC(=O)c1c(NC(=O)c2ccco2)n(Cc2ccccc2)c2nc3ccccc3nc12,-,4.3,3.6,-,-,.,.,M1 ag confirm=-;M4 ag counter=-;D1 mod confirm=10288;D1 ag no DA=-;Isoprot counter=-
